In ChEMBL document CHEMBL4610003 (Bioorg Med Chem, 2020):
≈ marks a conversion by molar mass, not a printed value.

Key:
[1] = tested on: Mycobacterium tuberculosis; assay: Antimycobacterial activity against Mycobacterium tuberculosis H37Rv assessed as bacterial growth inhibition incubated for 10 days under anerobic condition followed by incubation under ambient gaseous condition for […] by low oxygen recovery assay; format: functional
Outline: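 Read-out is MIC90, the lowest concentration giving 90% growth inhibition of M.tb H37Rv, in µg/mL. Bacteria were held under non-replicating, low-oxygen conditions (LORA).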

[2] = tested on: Mycobacterium tuberculosis; assay: Antimycobacterial activity against Mycobacterium tuberculosis H37Rv assessed as bacterial growth inhibition under replicating, aerobic condition by microplate Alamar blue assay; format: functional
Outline: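 Read-out is MIC90, the lowest concentration giving 90% growth inhibition of M.tb H37Rv, in µg/mL. Bacteria were grown under aerobic, replicating conditions (MABA).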

[3] = biological target: T1, hERG (KCNH2) (Homo sapiens, UniProt Q12809); assay: Inhibition of human ERG at 3 uM relative to control
[4] = Protein binding in human plasma; format: ADME, cell-free; settings: read-out: PPB
[5] = AUC (0 to infinity) in CD-1 mouse at 10 mg/kg, po via gavage administered as single dose; format: ADME, organism-based; set-up: dose 10 mg/kg, route oral, time infinity; settings: in vivo
Outline: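 Male CD-1 mice given a single 10 mg/kg dose by oral gavage. Exposure is reported as area under the curve from 0 to infinity in µg*h/mL.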

[6] = Intrinsic clearance in mouse liver microsomes assessed per mg protein; format: ADME, Microsome; settings: read-out: CLH
Outline: (§1)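 Clearance of compound by human or mouse liver microsomes, expressed as µL/min/mg protein.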

[7] = Oral bioavailability in CD-1 mouse at 10 mg/kg administered via gavage as single dose; format: ADME, organism-based; settings: in vivo
[8] = biological target: Voltage-gated inwardly rectifying potassium channel KCNH2 (Homo sapiens, UniProt Q12809); assay: Inhibition of human ERG
[9] = Clearance in CD-1 mouse at 2 to 3 mg/kg, iv administered as single bolus dose; format: ADME, organism-based; settings: in vivo
Outline: (§2)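 Male CD-1 mice received a single intravenous bolus at 2–3 mg/kg. Reported values are IV clearance and the apparent volume of distribution during the terminal phase, in L/kg.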

[10] = Intrinsic clearance in human liver microsomes assessed per mg protein; format: ADME, Microsome; settings: read-out: CLH; outline: as §1
[11] = tested on: Vero; assay: Cytotoxicity against African green monkey Vero cells assessed as reduction in cell viability incubated for 72 hrs by […] assay; format: cell-based; settings: Chlorocebus sabaeus
[12] = Apparent volume of distribution during terminal phase in CD-1 mouse at 2 to 3 mg/kg, iv administered as single bolus dose; format: ADME, organism-based; settings: in vivo; outline: as §2
[13] = biological target: T1, hERG (KCNH2); assay: Inhibition of human ERG at 10 uM relative to control

Chain of Voltage-gated inwardly rectifying potassium channel KCNH2 (Q12809 whole entry): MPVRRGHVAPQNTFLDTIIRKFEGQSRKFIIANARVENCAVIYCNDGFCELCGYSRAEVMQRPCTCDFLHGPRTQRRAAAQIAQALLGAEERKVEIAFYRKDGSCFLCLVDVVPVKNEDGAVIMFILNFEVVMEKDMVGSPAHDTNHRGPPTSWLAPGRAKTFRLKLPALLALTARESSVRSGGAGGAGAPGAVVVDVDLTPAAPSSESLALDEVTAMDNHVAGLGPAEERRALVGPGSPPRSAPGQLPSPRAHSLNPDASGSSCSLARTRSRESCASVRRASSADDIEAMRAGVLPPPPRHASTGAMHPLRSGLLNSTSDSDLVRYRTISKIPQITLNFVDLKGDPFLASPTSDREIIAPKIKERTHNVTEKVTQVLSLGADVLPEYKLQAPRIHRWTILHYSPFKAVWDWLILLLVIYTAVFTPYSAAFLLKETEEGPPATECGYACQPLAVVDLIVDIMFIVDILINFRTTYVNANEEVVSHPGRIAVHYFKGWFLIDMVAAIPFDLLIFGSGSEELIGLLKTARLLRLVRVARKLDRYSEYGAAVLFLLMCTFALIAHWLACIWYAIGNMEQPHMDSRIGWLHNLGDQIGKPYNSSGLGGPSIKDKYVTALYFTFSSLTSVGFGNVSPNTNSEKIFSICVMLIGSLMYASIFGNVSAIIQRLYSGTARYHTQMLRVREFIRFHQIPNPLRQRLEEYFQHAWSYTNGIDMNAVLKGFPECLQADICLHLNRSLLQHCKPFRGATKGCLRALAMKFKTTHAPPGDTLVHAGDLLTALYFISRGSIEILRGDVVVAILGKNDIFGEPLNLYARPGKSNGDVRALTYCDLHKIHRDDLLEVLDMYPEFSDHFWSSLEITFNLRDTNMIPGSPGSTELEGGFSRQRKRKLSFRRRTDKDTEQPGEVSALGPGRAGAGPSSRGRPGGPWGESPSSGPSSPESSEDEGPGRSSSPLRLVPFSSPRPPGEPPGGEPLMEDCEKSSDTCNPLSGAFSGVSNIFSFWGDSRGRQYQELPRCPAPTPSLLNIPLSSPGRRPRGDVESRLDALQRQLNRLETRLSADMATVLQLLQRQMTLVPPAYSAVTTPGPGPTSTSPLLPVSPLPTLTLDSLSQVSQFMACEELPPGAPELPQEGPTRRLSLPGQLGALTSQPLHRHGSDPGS
T1 sequence (Q12809 whole entry): as above

SMILES | MIC90 [1] [µg/mL] | MIC90 [2] [µg/mL] | inhibition at 3 µM [3] [%] | fraction unbound [4] | AUC(0-inf) [5] [ng·h/mL] | microsomal CLint [6] [µL/min/mg] | bioavailability [7] [%] | IC50 [8] [µM] | clearance [9] [mL/min/kg] | microsomal CLint [10] [µL/min/mg] | IC50 [11] [µg/mL] | Vz/F [12] [L/kg] | inhibition at 10 µM [13] [%]
CCSc1cc([C@](O)(CCN(C)C)[C@H](c2cccc(C)c2)c2cc3cc(Br)ccc3nc2OC)cc(N(C)C)n1 (racemic) | 0.12 (≈ 0.192 µM) | 0.14 (≈ 0.224 µM) | 23 |  |  |  |  |  |  |  |  |  | 
CCSc1cc([C@](O)(CCN(C)C)[C@H](c2cccc(C)c2)c2cc3cc(C#N)ccc3nc2OC)cc(N(C)C)n1 (racemic) | 0.17 (≈ 0.298 µM) | 0.12 (≈ 0.211 µM) | 51 |  |  |  |  |  |  |  |  |  | 
COc1cc([C@](O)(CCN(C)C)[C@@H](c2cc3cc(Br)ccc3nc2OC)c2cc(OC)nc(OC)c2OC)cc(OC)n1 (racemic) [TBAJ-876] |  |  |  | < 0.005 |  |  |  |  |  |  |  |  | 
COc1nc2ccc(Br)cc2cc1[C@@H](c1ccccc1)[C@@](O)(CCN(C)C)c1cccc2ccccc12 [BEDAQUILINE] | 0.06 (≈ 0.108 µM) | 0.03 (≈ 0.054 µM) |  | < 0.005 | 17400 |  |  |  |  |  |  |  | 
CCOc1cc([C@](O)(CCN(C)C)[C@H](c2cccc(C)c2)c2cc3cc(Br)ccc3nc2OC)cc(OC)n1 (racemic) | < 0.02 | < 0.02 |  |  | 9400 | 7.8 | 65 | > 10 | 12 | 4.4 | > 10 | 45 | 
COc1cc([C@](O)(CCN(C)C)[C@@H](c2cc3cc(Br)ccc3nc2OC)c2cccc(C)c2F)cc(OC(F)F)n1 (racemic) | 0.03 (≈ 0.0473 µM) | 0.01 (≈ 0.0158 µM) |  |  |  |  |  |  |  |  |  |  | 3
COc1cccc([C@H](c2cc3cc(C#N)ccc3nc2OC)[C@@](O)(CCN(C)C)c2cc(SC)nc(SC)c2)c1F (racemic) | 0.05 (≈ 0.0844 µM) | 0.03 (≈ 0.0506 µM) |  |  | 1100 | 20 | 28 | 5.1 | 44 | 15 | > 10 | 53 | 
CCOc1cc([C@](O)(CCN(C)C)[C@@H](c2cc3cc(Br)ccc3nc2OC)c2cccc(OC)c2F)cc(OC)n1 (racemic) | < 0.01 | < 0.01 |  |  | 4000 | 14 | 46 | > 30 | 19 | 4.1 | > 10 | 51 | 
COc1nc2ccc(Br)cc2cc1[C@@H](c1ccnc(OC)c1OC)[C@@](O)(CCN(C)C)c1cc(SC)nc(SC)c1 (racemic) | < 0.02 | < 0.02 |  |  | 3900 | 10 | 41 | 2.8 | 18 | 8.8 | > 10 | 64 | 
COc1cc([C@](O)(CCN(C)C)[C@@H](c2cc3cc(Br)ccc3nc2OC)c2cccc(OC)c2F)cc(OC)n1 (racemic) [TBAJ-587] | 0.01 (≈ 0.0163 µM) |  |  | < 0.005 |  |  |  |  |  | 2.2 |  |  | 
CCSc1cc([C@](O)(CCN(C)C)[C@@H](c2cc3cc(Br)ccc3nc2OC)c2cccc3c2OCO3)cc(SCC)n1 (racemic) | 0.06 (≈ 0.0895 µM) | 0.01 (≈ 0.0149 µM) |  |  | 5500 | 12 | 11 | > 10 | 3.4 | 9.5 | > 10 | 9.4 | 
COc1nc2ccc(Br)cc2cc1[C@@H](c1cccc(C)c1F)[C@@](O)(CCN(C)C)c1cc(SC)nc(SC)c1 (racemic) | 0.06 (≈ 0.0951 µM) | < 0.004 | 13 |  |  |  |  |  |  |  |  |  | 
COc1cc([C@](O)(CCN(C)C)[C@@H](c2cc3cc(Br)ccc3nc2OC)c2ccnc(OC)c2OC)cc(OC(F)F)n1 (racemic) | < 0.004 | < 0.004 |  |  | 9800 | 4.9 | 50 | > 10 | 8.7 | 2.1 | > 10 | 27 | 
COc1nc2ccc(C#N)cc2cc1[C@@H](c1cccc(C)c1F)[C@@](O)(CCN(C)C)c1cc(SC)nc(SC)c1 (racemic) | 0.17 (≈ 0.295 µM) | 0.02 (≈ 0.0347 µM) |  |  | 2400 | 13 | 31 | > 10 | 22 | 9.2 | > 10 | 79 | 
CCSc1cc([C@](O)(CCN(C)C)[C@@H](c2cc3cc(Br)ccc3nc2OC)c2cccc(OC)c2F)cc(SCC)n1 (racemic) | < 0.02 | < 0.02 |  |  | 11900 | 12 | 25 | > 10 | 3.6 | 4.9 | 6.5 (≈ 9.63 µM) | 14 | 
